What was measured:
[1] = test system: Amaranthus retroflexus; assay: Herbicidal activity against Amaranthus retroflexus assessed as growth inhibition at 150 g ai/ha applied as post-emergence treatment under green house conditions measured 15 days post compound treatment; assay type: functional; settings: 360 h, read-out: GI
Procedure, shortened: (§1)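 Post-emergence spray on pot-grown dicot weeds at the two-leaf stage in a greenhouse. Clay soil: pH 6.5, 1.6% organic matter, 37.3% clay, CEC 12.1 cmol/kg. Formulation: 100 g/L DMF/TW-80 emulsified concentrate, water-diluted to 150 g ai/ha. Untreated and DMF solvent controls. Visual inhibition rating at 15 days: ++ >80%, + 50-80%, − <50%.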

[2] = test system: Chenopodium album; assay: Herbicidal activity against Chenopodium album assessed as growth inhibition at 150 g ai/ha applied as pre-emergence treatment 24 hr after weeds seeds sowing under green house conditions measured 15 days post compound treatment; assay type: functional; settings: read-out: GI
Procedure, shortened: (§2)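 Pre-emergence spray applied 24 h after sowing weeds in pots in a greenhouse. Clay soil: pH 6.5, 1.6% organic matter, 37.3% clay, CEC 12.1 cmol/kg. Formulation: 100 g/L emulsified concentrate (DMF solvent, TW-80 emulsifier) diluted with water to 150 g ai/ha. Untreated and DMF-treated controls. Growth inhibition judged visually at 15 days: ++ >80%, + 50-80%, − <50%.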

[3] = test system: Setaria viridis; assay: Herbicidal activity against Setaria viridis (green foxtail) assessed as growth inhibition at 150 g ai/ha applied as pre-emergence treatment 24 hr after weeds seeds sowing under green house conditions measured 15 days post compound treatment; assay type: functional; settings: read-out: GI; procedure, shortened: as §2
[4] = test system: Echinochloa crus-galli; assay: Herbicidal activity against Echinochloa crus-galli (barnyard grass) assessed as growth inhibition at 150 g ai/ha applied as pre-emergence treatment 24 hr after weeds seeds sowing under green house conditions measured 15 days post compound treatment; assay type: functional; settings: read-out: GI; procedure, shortened: as §2
[5] = test system: Brassica juncea; assay: Herbicidal activity against Brassica juncea assessed as growth inhibition at 150 g ai/ha applied as post-emergence treatment under green house conditions measured 15 days post compound treatment; assay type: functional; settings: 360 h, read-out: GI; procedure, shortened: as §1
[6] = test system: Digitaria sanguinalis; assay: Herbicidal activity against Digitaria sanguinalis (hairy crabgrass) assessed as growth inhibition at 150 g ai/ha applied as post-emergence treatment under green house conditions measured 15 days post compound treatment; assay type: functional; settings: 360 h, read-out: GI
Procedure, shortened: (§3)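 Monocot weeds grown in pots in a greenhouse and sprayed post-emergence at the one-leaf stage. Clay soil: pH 6.5, 1.6% organic matter, 37.3% clay, CEC 12.1 cmol/kg. Formulation: 100 g/L emulsified concentrate (DMF, TW-80) diluted with water to 150 g ai/ha. Untreated and DMF controls included. Growth inhibition scored visually after 15 days: ++ >80%, + 50-80%, − <50%.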

[7] = test system: Brassica juncea; assay: Herbicidal activity against Brassica juncea assessed as growth inhibition at 150 g ai/ha applied as pre-emergence treatment 24 hr after weeds seeds sowing under green house conditions measured 15 days post compound treatment; assay type: functional; settings: read-out: GI; procedure, shortened: as §2
[8] = test system: Echinochloa crus-galli; assay: Herbicidal activity against Echinochloa crus-galli (barnyard grass) assessed as growth inhibition at 150 g ai/ha applied as post-emergence treatment under green house conditions measured 15 days post compound treatment; assay type: functional; settings: 360 h, read-out: GI; procedure, shortened: as §3
[9] = test system: Chenopodium album; assay: Herbicidal activity against Chenopodium album assessed as growth inhibition at 150 g ai/ha applied as post-emergence treatment under green house conditions measured 15 days post compound treatment; assay type: functional; settings: 360 h, read-out: GI; procedure, shortened: as §1
[10] = test system: Digitaria sanguinalis; assay: Herbicidal activity against Digitaria sanguinalis (hairy crabgrass) assessed as growth inhibition at 150 g ai/ha applied as pre-emergence treatment 24 hr after weeds seeds sowing under green house conditions measured 15 days post compound treatment; assay type: functional; settings: read-out: GI; procedure, shortened: as §2
[11] = test system: Setaria viridis; assay: Herbicidal activity against Setaria viridis (green foxtail) assessed as growth inhibition at 150 g ai/ha applied as post-emergence treatment under green house conditions measured 15 days post compound treatment; assay type: functional; settings: 360 h, read-out: GI; procedure, shortened: as §3
[12] = target: T1, Acetolactate synthase, chloroplastic (Arabidopsis thaliana, UniProt P17597); assay: Inhibition of wild type Arabidopsis thaliana acetohydroxyacid synthase
T1 sequence (P17597 whole entry): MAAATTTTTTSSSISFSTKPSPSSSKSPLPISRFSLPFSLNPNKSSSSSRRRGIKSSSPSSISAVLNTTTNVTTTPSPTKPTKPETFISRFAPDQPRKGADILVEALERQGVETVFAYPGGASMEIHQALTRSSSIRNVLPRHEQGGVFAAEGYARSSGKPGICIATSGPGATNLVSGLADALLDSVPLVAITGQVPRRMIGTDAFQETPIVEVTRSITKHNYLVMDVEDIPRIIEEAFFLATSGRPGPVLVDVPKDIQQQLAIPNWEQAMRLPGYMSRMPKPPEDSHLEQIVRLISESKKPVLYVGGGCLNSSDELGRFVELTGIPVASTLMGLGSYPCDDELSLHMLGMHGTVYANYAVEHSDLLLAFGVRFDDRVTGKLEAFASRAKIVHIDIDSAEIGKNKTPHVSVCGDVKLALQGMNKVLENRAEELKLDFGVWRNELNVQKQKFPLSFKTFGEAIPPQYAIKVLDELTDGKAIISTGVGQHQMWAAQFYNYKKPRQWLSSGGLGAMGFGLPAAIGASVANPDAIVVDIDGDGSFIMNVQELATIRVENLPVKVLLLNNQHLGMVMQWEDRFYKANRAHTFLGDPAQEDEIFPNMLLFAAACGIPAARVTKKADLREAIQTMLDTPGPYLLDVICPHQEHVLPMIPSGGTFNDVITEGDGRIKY

[13] = test system: Amaranthus retroflexus; assay: Herbicidal activity against Amaranthus retroflexus assessed as growth inhibition at 150 g ai/ha applied as pre-emergence treatment 24 hr after weeds seeds sowing under green house conditions measured 15 days post compound treatment; assay type: functional; settings: read-out: GI; procedure, shortened: as §2

Row | Structure (SMILES) | Ki [12] [µM] | inhibition of growth at 150 g/ha [1] [%] | inhibition of growth at 150 g/ha [2] [%] | inhibition of growth at 150 g/ha [3] [%] | inhibition of growth at 150 g/ha [4] [%] | inhibition of growth at 150 g/ha [5] [%] | inhibition of growth at 150 g/ha [6] [%] | inhibition of growth at 150 g/ha [7] [%] | inhibition of growth at 150 g/ha [8] [%] | inhibition of growth at 150 g/ha [9] [%] | inhibition of growth at 150 g/ha [10] [%] | inhibition of growth at 150 g/ha [11] [%] | inhibition of growth at 150 g/ha [13] [%]
1 | CCn1nc(C)c2cccc(Oc3nc(OC)cc(OC)n3)c2c1=O | 1680 | > 80 | < 50 | < 50 | < 50 | < 50 | > 80 | < 50 | > 80 | 50 | < 50 | > 80 | < 50
2 | COc1cc(OC)nc(Oc2cccc3c(C)nn(Cc4ccccc4)c(=O)c23)n1 | 822 | < 50 | < 50 | < 50 | < 50 | < 50 | < 50 | < 50 | < 50 | < 50 | < 50 | < 50 | < 50
3 | COc1cc(OC)nc(Oc2cccc3c(C)nn(Cc4ccc(F)cc4F)c(=O)c23)n1 | 1040 | > 80 | < 50 | < 50 | < 50 | 50 | < 50 | < 50 | 50 | < 50 | < 50 | 50 | < 50
4 | COc1cc(OC)nc(Oc2cccc3c(C)nn(Cc4cccc(F)c4)c(=O)c23)n1 | 1400 | < 50 | < 50 | < 50 | < 50 | < 50 | < 50 | < 50 | < 50 | < 50 | < 50 | < 50 | < 50
5 | C=CCn1nc(C)c2cccc(Oc3nc(OC)cc(OC)n3)c2c1=O | 5250 | > 80 | < 50 | < 50 | < 50 | < 50 | 50 | < 50 | > 80 | 50 | < 50 | > 80 | < 50

Stronger by Ki [12], values ahead:

Row | Ki [12] [µM] | Structure (SMILES) | inhibition of growth at 150 g/ha [1] [%] | inhibition of growth at 150 g/ha [2] [%] | inhibition of growth at 150 g/ha [3] [%] | inhibition of growth at 150 g/ha [4] [%] | inhibition of growth at 150 g/ha [5] [%] | inhibition of growth at 150 g/ha [6] [%] | inhibition of growth at 150 g/ha [7] [%] | inhibition of growth at 150 g/ha [8] [%] | inhibition of growth at 150 g/ha [9] [%] | inhibition of growth at 150 g/ha [10] [%] | inhibition of growth at 150 g/ha [11] [%] | inhibition of growth at 150 g/ha [13] [%]
6 | 420 | COc1cc(OC)nc(Oc2cccc3c(C)nn(Cc4ccc(Br)cc4F)c(=O)c23)n1 | < 50 | < 50 | < 50 | < 50 | < 50 | < 50 | < 50 | < 50 | < 50 | < 50 | < 50 | < 50
7 | 634 | COc1cc(OC)nc(Oc2cccc3c(C)nn(Cc4c(F)cccc4F)c(=O)c23)n1 | < 50 | < 50 | < 50 | < 50 | < 50 | < 50 | < 50 | < 50 | < 50 | < 50 | < 50 | < 50
8 | 362 | COc1cc(OC)nc(Oc2cccc3c(C)nn(Cc4ccccc4Br)c(=O)c23)n1 | < 50 | < 50 | < 50 | < 50 | < 50 | < 50 | < 50 | < 50 | < 50 | < 50 | < 50 | < 50
9 | 759 | COc1cc(OC)nc(Oc2cccc3c(C)nn(Cc4cccc(Br)c4)c(=O)c23)n1 | > 80 | < 50 | < 50 | < 50 | 50 | 50 | < 50 | 50 | < 50 | < 50 | 50 | < 50
10 | 789 | COc1cc(OC)nc(Oc2cccc3c(C)n[nH]c(=O)c23)n1 | > 80 | < 50 | < 50 | < 50 | < 50 | > 80 | < 50 | > 80 | 50 | < 50 | > 80 | < 50
11 | 557 | CCOC(=O)Cn1nc(C)c2cccc(Oc3nc(OC)cc(OC)n3)c2c1=O | > 80 | < 50 | < 50 | < 50 | < 50 | 50 | < 50 | > 80 | 50 | < 50 | > 80 | < 50
